# From ChEMBL document CHEMBL3232852, “Bexarotene prodrugs: targeting through cleavage by NQO1 (DT-diaphorase)” (Bioorg Med Chem Lett, 2014)
# How the values were obtained:
# [1] = molecular target: T1, NAD(P)H dehydrogenase [quinone] 1 (Homo sapiens, UniProt P15559); experiment: Prodrug conversion assessed as NQO1 (unknown origin)-mediated bexarotene formation at 5 uM by HPLC analysis in presence of 300 uM NADH followed by addition of NADH at 30 and 60 mins; format: ADME; details: 1 h
# Outline: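 Same NQO1 incubation: 5 µM compound, 37 ± 1 °C, diaphorase 50 U/mL, 0.07% BSA and 300 µM NADH in tris pH 7.4. Extra NADH was added at 30 and 60 min to test cofactor depletion. Bexarotene formation was read by RP-18 HPLC, in triplicate.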
# [2] = Activity of pig liver esterase at 5 uM after 180 mins; format: ADME, Sus scrofa; details: 3 h
# Outline: (§1)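 Porcine liver esterase at a final 76 µg/mL (1.3 U/mL) in tris buffer pH 7.4. Conjugates were incubated at 5 µM and monitored for ester cleavage and free bexarotene over 180 min and up to 24 h. Ethylbenzoate was the reference substrate at 100 µM.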
# [3] = molecular target: T1, NAD(P)H dehydrogenase [quinone] 1; experiment: Prodrug conversion assessed as NQO1 (unknown origin)-mediated bexarotene formation at 5 uM by HPLC analysis in presence of NADH; format: ADME
# Outline: (§2)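 DMSO stocks were diluted 100-fold with tris buffer, and compound (5 µM) was incubated at 37 ± 1 °C with or without diaphorase (NQO1, 50 U/mL). The mix held 0.07% BSA and 300 µM NADH in tris pH 7.4. Bexarotene release was followed by RP-18 HPLC (acetonitrile/water); incubations ran up to 24 h, in triplicate.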
# [4] = molecular target: T1, NAD(P)H dehydrogenase [quinone] 1; experiment: Prodrug conversion assessed as NQO1 (unknown origin)-mediated bexarotene formation at 5 uM after 4 to 24 hrs by HPLC analysis in presence of NADH; format: ADME; outline: as §2
# [5] = Activity of pig liver esterase at 100 uM after 7 mins; format: ADME, Sus scrofa; outline: as §1
# T1 sequence (P15559 whole entry): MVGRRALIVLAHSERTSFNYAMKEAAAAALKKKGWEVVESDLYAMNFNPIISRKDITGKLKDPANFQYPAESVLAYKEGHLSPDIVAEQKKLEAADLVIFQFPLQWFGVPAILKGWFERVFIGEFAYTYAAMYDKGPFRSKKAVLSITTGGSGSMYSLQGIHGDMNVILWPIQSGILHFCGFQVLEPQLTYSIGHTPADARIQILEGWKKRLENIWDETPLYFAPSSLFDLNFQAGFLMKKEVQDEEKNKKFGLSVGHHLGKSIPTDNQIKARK
Drug metabolism [1],Drug metabolism [3],SMILES,other results
metabolite_notdetected,,C=C(c1ccc(C(=O)OCc2c3c(n(C)c2C)C(=O)C=C(OC)C3=O)cc1)c1cc2c(cc1C)C(C)(C)CCC2(C)C,Drug metabolism [2]: metabolite_notdetected
metabolite_notdetected,metabolite_detected,C=C(c1ccc(C(=O)OCc2c3c(n(C)c2C)C(=O)C(C)=C(OC)C3=O)cc1)c1cc2c(cc1C)C(C)(C)CCC2(C)C,
metabolite_notdetected,metabolite_detected,C=C(c1ccc(C(=O)OCc2cn(C)c3c2C(=O)C(OC)=CC3=O)cc1)c1cc2c(cc1C)C(C)(C)CCC2(C)C,
metabolite_notdetected,,C=C(c1ccc(C(=O)OCc2c(C)c3c(n2C)C(=O)C=C(OC)C3=O)cc1)c1cc2c(cc1C)C(C)(C)CCC2(C)C,Drug metabolism [4]: metabolite_notdetected
,metabolite_detected,COC1=CC(=O)c2c(c(COc3ccc([N+](=O)[O-])c(C)c3)c(C)n2C)C1=O,
,metabolite_detected,COC1=CC(=O)c2c(c(C)c(COc3ccc([N+](=O)[O-])c(C)c3)n2C)C1=O,
,,CCOC(=O)c1ccccc1 [ETHYL BENZOATE],Drug metabolism [5]: metabolite_detected
